The results in this text go back to ChEMBL document CHEMBL1649302, “New small-molecule inhibitor class targeting human immunodeficiency virus type 1 virion maturation” (Antimicrob Agents Chemother, 2009).

Structures are written as SMILES. pEC50: −log10 of the molar value.

In data set [1] the test system is Human immunodeficiency virus 1. Briefly: Antiviral activity against HIV1 NL4-3 infected in human MT2 cells assessed as protection against virus-induced cytopathogenicity after 6 days by XTT assay. In kind it is functional, organism-based. The conditions noted are these: Human immunodeficiency virus 1, NL4-3, MT2, 144 h. Summed up: (§1)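 Host cells were infected with NL4-3 or IIIB (MOI 0.08) or RF (MOI 0.025–0.819) and seeded at 2 × 10⁴/well onto half-log compound dilutions. After 6 days, XTT/PMS was added for 4 h and formazan was read at 450 nm. EC50 was the concentration giving 50% of the formazan of uninfected, compound-free cells.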
Background: Protection from cytopathic effect is a common read-out in antiviral testing.

For data set [2], the system named is Human immunodeficiency virus 1. Briefly: Antiviral activity against HIV1 NL4-3 infected in human PM1 cells assessed as inhibition of viral p24 antigen production after 5 days. The conditions noted are these: Human immunodeficiency virus 1, NL4-3, PM1, 120 h. The format is functional, organism-based. The method in brief: (§2)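 PM1 cells (NL4-3, Ba-L) or MT-2 cells (92HT594, 92HT599) were infected at MOI 0.16 for 2 h and washed. They were plated at 1 × 10⁴ cells/well (2 × 10⁵/ml) onto half-log compound dilutions. Supernatant p24 was quantified by ELISA at day 5. EC50 was the concentration giving a 50% decrease versus infected, compound-free cells.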

The nature of data set [3]: Therapeutic index, ratio of CC50 for human PM1 cells to EC50 for HIV1 NL4-3 infected in human PM1 cells. The format is cell-based. To be noted: read-out: TI. Summed up:
(§3)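 PM1 cells infected at MOI 0.16 for 2 h, washed, then seeded at 1 × 10⁴ cells/well on half-log compound dilutions. After 5 days, supernatant p24 antigen was quantified by ELISA kit. EC50 is the concentration halving p24 versus infected untreated cells. CC50 was measured in PM1 cells by XTT formazan at 450 nm. TI is CC50 divided by EC50.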

For data set [4], the system named is Human immunodeficiency virus 1. Briefly: Antiviral activity against HIV1 3B infected in human MT2 cells assessed as protection against virus-induced cytopathogenicity after 6 days by XTT assay. The format is functional, organism-based. To be noted: Human immunodeficiency virus 1, 3B, MT2, 144 h. The method in brief:
as §1

Data set [5] can be described thus: Therapeutic index, ratio of CC50 for human PM1 cells to EC50 for HIV1 Ba-L infected in human PM1 cells. The format is cell-based. To be noted: read-out: TI. Summed up: as §3
The nature of data set [6]: Cytotoxicity against human CEM-SS cells after 6 days by XTT assay. The format is cell-based. Summed up:
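Uninfected cells were incubated with half-log compound dilutions for 6 days, then given XTT/PMS for 4 h and read at 450 nm. CC50 was the concentration reducing formazan to 50% of uninfected, compound-free cells. Values are means ± SD from 3–5 experiments or individual values.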

Data set [7] deals with Human immunodeficiency virus 1. Briefly: Antiviral activity against HIV1 92HT594 infected in human MT2 cells assessed as inhibition of viral p24 antigen production after 5 days. In kind it is functional, organism-based. The conditions noted are these: Human immunodeficiency virus 1, 92HT594, MT2, 120 h. The method in brief: as §2
Data set [8] in a line: Therapeutic index, ratio of CC50 for human MT2 cells to EC50 for HIV1 92HT594 infected in human MT2 cells. In kind it is cell-based. The conditions noted are these: read-out: TI. Summed up: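 TI was the mean CC50 (XTT, uninfected MT-2) divided by the mean EC50, determined for each cell line in each experiment.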
Data set [9] concerns Human immunodeficiency virus 1. Briefly: Selectivity ratio of EC50 for HIV1 harboring capsid I201V mutant protein infected in human HeLa cells to EC50 for wild type HIV1 infected in human HeLa cells. The format is functional. The method in brief:
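MT-2 cells were infected for 2 h with wild-type NL4-3 or recombinant NL4-3 carrying CA I201V or SP1 A1V. They were then cocultured with HeLa CD4 LTR/beta-Gal indicator cells in serially diluted compound. Beta-gal reporter was read after 4 days. EC50s are means ± SD of 3–6 experiments. Fold change is mutant EC50 divided by wild-type EC50.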

Data set [10] relates to Human immunodeficiency virus 1. Briefly: Antiviral activity HIV1 3B infected in human PBMC after 7 days by scintillation counting. The format is functional, organism-based. To be noted: Human immunodeficiency virus 1, 3B, 168 h. The method in brief:
(§4)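 PBMCs came from buffy coats pooled from 3–4 seronegative donors, were PHA-stimulated (1.5 μg/ml, 3 days) and frozen. Thawed cells were infected 1 h at 37°C with virus input set by TCID50, then pelleted and resuspended in IL-2 (10 ng/ml). They were plated at 4 × 10⁵ cells/ml onto compounds for 7 days at 37°C. Supernatant RT activity was measured by Quan-T-RT scintillation assay.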

The subject of data set [11] is Human immunodeficiency virus 1. Briefly: Antiviral activity HIV1 92BR014 infected in human PBMC after 7 days by scintillation counting. The format is functional, organism-based. The conditions noted are these: Human immunodeficiency virus 1, 92BR014, 168 h. The method in brief: (§5)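 Fresh PBMCs from HIV/HBV-seronegative donors were PHA-stimulated (4 μg/ml, 48–72 h) and kept with IL-2 (20 U/ml), with at least two donors pooled. Cells were seeded at 5 × 10⁴/well and infected (final MOI ≅0.1) with nine compound concentrations in triplicate wells. After 7 days, reverse transcriptase activity was measured in cell-free supernatant.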

For data set [12], the system named is Human immunodeficiency virus 1. Briefly: Antiviral activity HIV1 92BR017 infected in human PBMC after 7 days by scintillation counting. The format is functional, organism-based. The conditions noted are these: Human immunodeficiency virus 1, 92BR017, 168 h. Summed up:
as §4

The subject of data set [13] is Human immunodeficiency virus 1. Briefly: Antiviral activity HIV1 92HT594 infected in human PBMC after 7 days by scintillation counting. The conditions noted are these: Human immunodeficiency virus 1, 92HT594, 168 h. In kind it is functional, organism-based. The method in brief:
as §4

Data set [14] deals with Human immunodeficiency virus 1. Briefly: Antiviral activity HIV1 92HT599 infected in human PBMC after 7 days by scintillation counting. The format is functional, organism-based. The conditions noted are these: Human immunodeficiency virus 1, 92HT599, 168 h. Summed up: as §4
Data set [15] deals with Human immunodeficiency virus 1. Briefly: Antiviral activity HIV1 92RW009 infected in human PBMC after 7 days by scintillation counting. In kind it is functional, organism-based. To be noted: Human immunodeficiency virus 1, 92RW009, 168 h. The method in brief: as §4
Data set [16] deals with Human immunodeficiency virus 1. Briefly: Antiviral activity HIV1 92US072 infected in human PBMC after 7 days by scintillation counting. In kind it is functional, organism-based. The conditions noted are these: Human immunodeficiency virus 1, 92US072, 168 h. Summed up:
as §5

The nature of data set [17]: Therapeutic index, ratio of CC50 for human PBMC to EC50 for HIV1 ROJO infected in human PBMC. The conditions noted are these: read-out: TI. The method in brief: (§6)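 PHA-stimulated (4 μg/ml, 48 to 72 h) PBMCs pooled from at least two seronegative donors, kept with 20 U/ml IL-2, plated at 5 × 10⁴ cells/well. Infected with clinical isolate (final MOI ≅0.1) alongside nine compound concentrations in triplicate wells, 7 days. Supernatant reverse transcriptase activity measured. TI is mean PBMC CC50 divided by mean EC50.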

A short description of data set [18]: Therapeutic index, ratio of CC50 for human PBMC to EC50 for HIV1 WEJO infected in human PBMC. To be noted: read-out: TI. The method in brief: as §6
Data set [19] in a line: Therapeutic index, ratio of CC50 for human PBMC to EC50 for HIV1 91US056 infected in human PBMC. The conditions noted are these: read-out: TI. Summed up:
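TI was the mean PBMC CC50 divided by the mean EC50 from the 7-day PBMC reverse transcriptase assay.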

The nature of data set [20]: Therapeutic index, ratio of CC50 for human PBMC to EC50 for HIV1 92TH026 infected in human PBMC. The conditions noted are these: read-out: TI. The method in brief: as §6
Data set [21] in a line: Therapeutic index, ratio of CC50 for human PBMC to EC50 for HIV1 93TH074 infected in human PBMC. The conditions noted are these: read-out: TI. Summed up: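 Frozen PHA-stimulated (1.5 μg/ml, 3 days) buffy-coat PBMCs pooled from three or four seronegative donors. Infected with a TCID50-based virus input per 10⁶ cells for 1 h at 37°C, then pelleted and resuspended in 10 ng/ml IL-2. Plated at 4 × 10⁵ cells/ml on compound dilutions for 7 days at 37°C. Supernatant RT measured by Quan-T-RT. TI is mean CC50 divided by mean EC50.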

As for `CC(C)(C)c1ccc(C(Cn2cccc(C(F)(F)F)c2=O)NC2Cc3ccccc3C2)cc1` (stereo unspecified), the pEC50 in [1] is 6.44; in data set [2], 7.52; in data set [4], 7.77; in data set [7] it was 6.62; in [10], 6.49; in [11] it was 5.15. The pEC50 in [12] is 6.92; in data set [13], 5.96; in data set [14], 5.85; in data set [15], 5.85; in [16], 8.30. In addition, the selectivity ratio is 633 in [3]; 4 in data set [5]; 79 in data set [8]; under 1 in [17]; 11 in data set [18]; under 1 in data set [19]. Also, the selectivity ratio in data set [20] was under 1; in data set [21], 142. Further, in data set [6], the midpoint of cytotoxicity, the CC50 at 144 h, lay at 20000 nM. Further, the “Ratio EC50” value in data set [9] was over 49.

One may read the pEC50 as the negative decadic logarithm of the EC50, by convention in mol/L. A word on the CC50: it is the concentration at which the toxic effect on the cells reaches its halfway point. A high value points to lower toxicity to the cells.
